Assay results reported in ChEMBL document CHEMBL1629497, “Synthesis and biological evaluation of new N-alkyl 1-aryl-5-(1H-pyrrol-1-yl)-1H-pyrazole-3-carboxamides as cannabinoid receptor ligands” (Eur J Med Chem, 2010).
Activity calls are given as the source filed them. The rule behind the calls is not given here.

What was measured:
[1] = target: Cannabinoid receptor 1 (Homo sapiens, UniProt P21554); test: biochemical; assay type: cell-based, HEK293
[2] = target: Cannabinoid receptor 2 (Homo sapiens, UniProt P34972); test: Displacement of [3H]CP-55,940 from recombinant human CB2 receptor transfected in HEK cells; assay type: cell-based, HEK293
How it was run: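 Competition binding used membranes from HEK cells transfected with hCB1 or hCB2. Data are means of at least three experiments in duplicate. The selectivity index is Ki(CB2)/Ki(CB1).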

[3] = test system: Rattus norvegicus; test: Antiobesity activity in diet-induced obese Wistar rat assessed as water intake at 10 mg/kg, ip measured upto 6 hrs relative to vehicle-treated control; assay type: functional, organism-based; set-up: dose 10 mg/kg
How it was run: (§1)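 Adult male Wistar rats (~500 g) were individually housed on an inverted 12:12 h cycle with free access to chow and water. Groups of 7–8, matched for body weight and 3-day food intake, received vehicle or compound i.p. (saline with a few drops of Tween 80, 3 mL/kg) 30 min before lights off. Food and water were weighed at 1–6 h and 24 h. Analysis was by ANOVA and Mann-Whitney.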

[4] = test system: Rattus norvegicus; test: Antiobesity activity in diet-induced obese Wistar rat assessed as water intake at 10 mg/kg, ip measured after 24 hrs relative to vehicle-treated control; assay type: functional, organism-based; set-up: dose 10 mg/kg
How it was run: as §1

[5] = test system: Rattus norvegicus; test: Antiobesity activity in diet-induced obese Wistar rat assessed as reduction in food intake at 3 mg/kg, ip measured after 24 hrs relative to vehicle-treated control; assay type: functional, organism-based; set-up: dose 3 mg/kg
How it was run: as §1

[6] = test system: Rattus norvegicus; test: Antiobesity activity in diet-induced obese Wistar rat assessed as water intake at 3 mg/kg, ip measured upto 6 hrs relative to vehicle-treated control; assay type: functional, organism-based; set-up: dose 3 mg/kg
How it was run: as §1

[7] = test system: Rattus norvegicus; test: Antiobesity activity in diet-induced obese Wistar rat assessed as reduction in food intake at 3 mg/kg, ip measured after 1 to 6 hrs relative to vehicle-treated control; assay type: functional; set-up: scale not given: the % may be the effect or the level left; settings: route intraperitoneal
How it was run: as §1

[8] = test system: Rattus norvegicus; test: Antiobesity activity in diet-induced obese Wistar rat assessed as reduction in food intake at 10 mg/kg, ip measured after 24 hrs relative to vehicle-treated control; assay type: functional, organism-based; set-up: dose 10 mg/kg
How it was run: as §1

[9] = test system: Rattus norvegicus; test: Antiobesity activity in diet-induced obese Wistar rat assessed as reduction in food intake at 10 mg/kg, ip measured after 1 to 6 hrs relative to vehicle-treated control; assay type: functional; set-up: scale not given: the % may be the effect or the level left; settings: route intraperitoneal
How it was run: as §1

[10] = test system: Rattus norvegicus; test: Antiobesity activity in diet-induced obese Wistar rat assessed as water intake at 1 mg/kg, ip measured after 24 hrs relative to vehicle-treated control; assay type: functional, organism-based; set-up: dose 1 mg/kg
How it was run: as §1

[11] = test system: Rattus norvegicus; test: Antiobesity activity in diet-induced obese Wistar rat assessed as water intake at 3 mg/kg, ip measured after 24 hrs relative to vehicle-treated control; assay type: functional, organism-based; set-up: dose 3 mg/kg
How it was run: as §1

[12] = test system: Rattus norvegicus; test: Antiobesity activity in diet-induced obese Wistar rat assessed as water intake at 0.1 mg/kg, ip measured after 24 hrs relative to vehicle-treated control; assay type: functional, organism-based; set-up: dose 0.1 mg/kg
How it was run: as §1

[13] = Cmax in Wistar rat plasma at 10 mg/kg, ip; assay type: ADME, organism-based; set-up: dose 10 mg/kg, route intraperitoneal
How it was run: (§2)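 Rats (n = 18) were dosed at 10 mg/kg i.p. in 2% Tween 80/98% saline (1 mL/kg). Plasma and brain were sampled at 30, 60, 120, 240 and 480 min and 24 h, then stored at −80 °C. Samples were extracted with internal standard and quantified by LC-MS/MS against calibration curves. Non-compartmental analysis was used, and brain penetration was taken as the AUC ratio. Values are means of three rats.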

[14] = test system: Brain; test: Drug level in Wistar rat brain at 10 mg/kg, ip; assay type: ADME, organism-based; set-up: dose 10 mg/kg, route intraperitoneal; settings: in vivo
How it was run: as §2

[15] = AUC in Wistar rat brain at 10 mg/kg, ip; assay type: ADME, organism-based; set-up: dose 10 mg/kg, route intraperitoneal
How it was run: as §2

[16] = Mean residence time in Wistar rat brain at 10 mg/kg, ip; assay type: ADME, organism-based; set-up: dose 10 mg/kg, route intraperitoneal
How it was run: as §2

[17] = test system: Rattus norvegicus; test: Antiobesity activity in diet-induced obese Wistar rat assessed as reduction in food intake at 1 mg/kg, ip measured after 24 hrs relative to vehicle-treated control; assay type: functional, organism-based; set-up: dose 1 mg/kg
How it was run: as §1

[18] = Half life in Wistar rat brain at 10 mg/kg, ip; assay type: ADME, organism-based; set-up: dose 10 mg/kg, route intraperitoneal
How it was run: as §2

[19] = test system: Rattus norvegicus; test: Antiobesity activity in diet-induced obese Wistar rat assessed as reduction in food intake at 0.1 mg/kg, ip measured after 1 to 6 hrs relative to vehicle-treated control; assay type: functional, organism-based; set-up: dose 0.1 mg/kg
How it was run: as §1

[20] = test system: Rattus norvegicus; test: Antiobesity activity in diet-induced obese Wistar rat assessed as water intake at 1 mg/kg, ip measured after upto 6 hrs relative to vehicle-treated control; assay type: functional, organism-based; set-up: dose 1 mg/kg
How it was run: as §1

[21] = Tmax in Wistar rat brain at 10 mg/kg, ip; assay type: ADME, organism-based; set-up: dose 10 mg/kg, route intraperitoneal
How it was run: as §2

[22] = test system: Rattus norvegicus; test: Antiobesity activity in diet-induced obese Wistar rat assessed as water intake at 0.1 mg/kg, ip measured upto 6 hrs relative to vehicle-treated control; assay type: functional, organism-based; set-up: dose 0.1 mg/kg
How it was run: as §1

[23] = Mean residence time in Wistar rat plasma at 10 mg/kg, ip; assay type: ADME, organism-based; set-up: dose 10 mg/kg, route intraperitoneal
How it was run: as §2

[24] = test system: Rattus norvegicus; test: Antiobesity activity in diet-induced obese Wistar rat assessed as reduction in food intake at 1 mg/kg, ip measured after 1 to 6 hrs relative to vehicle-treated control; assay type: functional; set-up: scale not given: the % may be the effect or the level left; settings: route intraperitoneal
How it was run: as §1

[25] = Cmax in Wistar rat brain at 10 mg/kg, ip; assay type: ADME, organism-based; set-up: dose 10 mg/kg, route intraperitoneal
How it was run: as §2

[26] = Tmax in Wistar rat plasma at 10 mg/kg, ip; assay type: ADME, organism-based; set-up: dose 10 mg/kg, route intraperitoneal
How it was run: as §2

[27] = AUC (last) in Wistar rat plasma at 10 mg/kg, ip; assay type: ADME, organism-based; set-up: dose 10 mg/kg, route intraperitoneal, time 0 - last
How it was run: as §2

[28] = Half life in Wistar rat plasma at 10 mg/kg, ip; assay type: ADME, organism-based; set-up: dose 10 mg/kg, route intraperitoneal
How it was run: as §2

Chain of Cannabinoid receptor 2 (P34972 whole entry): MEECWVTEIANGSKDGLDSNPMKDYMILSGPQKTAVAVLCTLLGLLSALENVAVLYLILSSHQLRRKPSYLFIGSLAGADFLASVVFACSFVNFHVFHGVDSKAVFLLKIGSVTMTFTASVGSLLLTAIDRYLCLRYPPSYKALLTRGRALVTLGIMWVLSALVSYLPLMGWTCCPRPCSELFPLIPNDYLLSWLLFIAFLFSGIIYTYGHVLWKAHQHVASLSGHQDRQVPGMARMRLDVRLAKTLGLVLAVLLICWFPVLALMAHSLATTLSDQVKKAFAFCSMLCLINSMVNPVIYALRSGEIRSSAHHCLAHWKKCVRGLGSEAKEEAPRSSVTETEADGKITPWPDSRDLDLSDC
Chain of Cannabinoid receptor 1 (P21554 whole entry): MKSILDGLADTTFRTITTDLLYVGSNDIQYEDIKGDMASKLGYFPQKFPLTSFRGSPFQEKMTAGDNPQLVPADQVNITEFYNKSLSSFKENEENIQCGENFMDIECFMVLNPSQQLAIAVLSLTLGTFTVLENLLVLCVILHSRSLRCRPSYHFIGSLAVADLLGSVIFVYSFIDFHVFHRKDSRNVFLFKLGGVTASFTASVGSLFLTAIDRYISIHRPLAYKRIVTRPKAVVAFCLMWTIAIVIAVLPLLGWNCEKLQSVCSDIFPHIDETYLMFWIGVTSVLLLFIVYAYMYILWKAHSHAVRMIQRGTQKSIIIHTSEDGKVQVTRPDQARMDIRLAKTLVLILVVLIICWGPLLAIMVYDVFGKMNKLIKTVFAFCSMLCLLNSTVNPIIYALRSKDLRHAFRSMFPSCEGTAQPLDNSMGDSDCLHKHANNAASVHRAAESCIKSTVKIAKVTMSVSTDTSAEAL

## CCCNC(=O)c1nn(-c2ccc(Cl)cc2Cl)c(-n2cccc2)c1C
[1]
  Ki: 550 nM
[2]
  Ki: 1500 nM

## Cc1c(C(=O)NC(C)(C)C)nn(-c2ccc(Cl)cc2Cl)c1-n1cccc1
[1]
  Ki: 89.5 nM
[2]
  Ki: 14.6 nM

## CCCCCCC(C)NC(=O)c1nn(-c2ccc(Cl)cc2Cl)c(-n2c(C)ccc2C)c1C (stereo unspecified)
[1]
  Ki: 105 nM
[2]
  Ki: 136 nM

## CCCCNC(=O)c1nn(-c2ccc(Cl)cc2Cl)c(-n2c(C)ccc2C)c1C
[1]
  Ki: 123 nM
[2]
  Ki: 460 nM

## Cc1c(C(=O)NCCC(C)(C)C)nn(-c2ccc(Cl)cc2Cl)c1-n1c(C)ccc1C
[3]
  Activity: inactive
[4]
  Activity: inactive
[5]
  Activity: Active
[6]
  Activity: inactive
[7]
  Activity: 10%
[8]
  Activity: Active
[9]
  Activity: 30%
[10]
  Activity: inactive
[11]
  Activity: inactive
[1]
  Ki: 37.5 nM
[2]
  Ki: 134 nM
[12]
  Activity: inactive

## CCCCCCCNC(=O)c1nn(-c2ccc(F)cc2F)c(-n2c(C)ccc2C)c1C
[1]
  Ki: 368 nM
[2]
  Ki: 365 nM

## CCCCCNC(=O)c1nn(-c2ccc(Cl)cc2Cl)c(-n2cccc2)c1C
[1]
  Ki: 81 nM
[2]
  Ki: 206 nM

## CCCCCCC(C)NC(=O)c1nn(-c2ccc(Cl)cc2Cl)c(-n2cccc2)c1C (stereo unspecified)
[1]
  Ki: 157 nM
[2]
  Ki: 237 nM

## CCCCCCNC(=O)c1nn(-c2ccc(Cl)cc2Cl)c(-n2cccc2)c1C
[13]
  Cmax: 170 ng/mL
[14]
  Activity: 97%
[15]
  AUC: 330 ng·h/mL
[3]
  Activity: inactive
[16]
  MRT: 14.3 h
[17]
  Activity: inactive
[18]
  half-life: 14.4 h
[19]
  Activity: inactive
[4]
  Activity: inactive
[20]
  Activity: inactive
[21]
  Tmax: 0.5 h
[8]
  Activity: inactive
[9]
  Activity: 25%
[10]
  Activity: inactive
[22]
  Activity: inactive
[11]
  Activity: inactive
[23]
  MRT: 14.8 h
[24]
  Activity: 10%
[25]
  Cmax: 110 ng/mL
[1]
  Ki: 124 nM
[2]
  Ki: 383 nM
[26]
  Tmax: 0.5 h
[12]
  Activity: inactive
[27]
  AUC(0-t): 340 ng·h/mL
[28]
  half-life: 13.9 h

## CCCCCCNC(=O)c1nn(-c2ccc(F)cc2F)c(-n2c(C)ccc2C)c1C
[1]
  Ki: 311 nM
[2]
  Ki: 487 nM

## Cc1c(C(=O)NCCCCCO)nn(-c2ccc(Cl)cc2Cl)c1-n1cccc1
[1]
  Ki: 534 nM
[2]
  Ki: 2340 nM

## CCCCCCCNC(=O)c1nn(-c2ccc(Cl)cc2Cl)c(-n2c(C)ccc2C)c1C
[1]
  Ki: 97.2 nM
[2]
  Ki: 205 nM

## CCC(C)(C)NC(=O)c1nn(-c2ccc(Cl)cc2Cl)c(-n2c(C)ccc2C)c1C
[1]
  Ki: 193 nM
[2]
  Ki: 121 nM

## Cc1c(C(=O)NC(C)(C)C)nn(-c2ccc(Cl)cc2Cl)c1-n1c(C)ccc1C
[1]
  Ki: 151 nM
[2]
  Ki: 20.2 nM

## CCCCCCCNC(=O)c1nn(-c2ccc(Cl)cc2Cl)c(-n2cccc2)c1C
[1]
  Ki: 211 nM
[2]
  Ki: 255 nM

## Cc1c(C(=O)NC(C)C)nn(-c2ccc(Cl)cc2Cl)c1-n1c(C)ccc1C
[1]
  Ki: 234 nM
[2]
  Ki: 1800 nM

## Cc1c(C(=O)NCCC(C)(C)C)nn(-c2ccc(F)cc2F)c1-n1c(C)ccc1C
[1]
  Ki: 90.7 nM
[2]
  Ki: 163 nM

## CCCCNC(=O)c1nn(-c2ccc(Cl)cc2Cl)c(-n2cccc2)c1C
[1]
  Ki: 273 nM
[2]
  Ki: 796 nM

## CCCCCNC(=O)c1nn(-c2ccc(Cl)cc2Cl)c(-n2c(C)ccc2C)c1C
[1]
  Ki: 182 nM
[2]
  Ki: 495 nM

## CCCNC(=O)c1nn(-c2ccc(Cl)cc2Cl)c(-n2c(C)ccc2C)c1C
[1]
  Ki: 290 nM
[2]
  Ki: 1950 nM

## Cc1c(C(=O)NCCCCCO)nn(-c2ccc(Cl)cc2Cl)c1-n1c(C)ccc1C
[1]
  Ki: 372 nM
[2]
  Ki: 3200 nM

## CCC(C)(C)NC(=O)c1nn(-c2ccc(Cl)cc2Cl)c(-n2cccc2)c1C
[1]
  Ki: 47.6 nM
[2]
  Ki: 5.7 nM

## Cc1c(C(=O)NCCC(C)(C)C)nn(-c2ccc(Cl)cc2Cl)c1-n1cccc1
[1]
  Ki: 45.6 nM
[2]
  Ki: 52.4 nM

## Cc1c(C(=O)NC(C)C)nn(-c2ccc(Cl)cc2Cl)c1-n1cccc1
[1]
  Ki: 519 nM
[2]
  Ki: 1130 nM
